The nature of experiment [1]: inhibitors of TNFa-induced NFkB p65 translocation, primary screen, imaging, HUVEC, MLSMR starter and 10KST1 sets (AID 438;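 active = inhibition above 20% together with a positive visual image hit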;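 also: compound added about 3h40 before a 20 min TNFalpha stimulation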;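 as to inhibition: signal is the nuclear over cytoplasmic p65 intensity ratio per well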). The note with it: HUVEC TNFa-induced p65 nuclear translocation; cell count: measured here: nuclei count (cytotoxicity indicator), at 2.08 µM; inhibition: at 2 µM, stronger effect = higher value, 0% TNFa-plus-vehicle, 100% no-TNFa wells.
Experiment [2] can be described thus: endothelial E-selectin expression blockers – imaging, HUVEC, immunofluorescence, MLSMR starter and 10KST1 sets, primary screen (AID 487;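 active = visually confirmed hit in the image check and inhibition above 20%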;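 as to inhibition: signal is fraction of cell area covered by stained E-selectin grains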;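 as to nuclei count: 100% = median nuclei count of all wells on the same plate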). The settings on record: HUVEC TNFalpha-induced E-selectin immunofluorescence imaging, at 2 µM; inhibition: stronger effect = higher value; nuclei count: measured here: cell number, toxicity.
A short description of experiment [3]: Primary imaging screen for DUSP6 inhibitors that restore phospho-Erk in transfected HeLa cells, chemical complementation (AID 609;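 active = compounds giving at least 50% inhibition in the cell-based MKP-3 phosphatase rescue imaging test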;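 as to inhibition: phospho-Erk level distribution per well compared with pooled transfected vehicle control wells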). The settings on record: HeLa MKP-3 transfected, phospho-Erk imaging KS statistic, at 10 µM, cells stimulated with TPA for 15 min.
The target in experiment [4] is Dual specificity protein phosphatase 6 (Homo sapiens) (UniProt Q16828). Described as above. The settings on record: HeLa MKP-3 transfected, phospho-Erk imaging KS statistic; at 10 µM; stronger effect = higher value; cells stimulated with TPA for 15 min.
Experiment [5] concerns the target Voltage-gated potassium channel subunit beta-2 (Rattus norvegicus) (UniProt P62483). Description: inhibitors of rat Kvbeta2 reductase activity – biochemical, NADPH fluorescence, primary screen (AID 622;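 active = fluorescence slope higher than the sample average by over 3 SD, cut at about -0.22 in these data, passing the limit was not always enough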;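 also: slope of raw intensity against log time taken from 70 to 1610 s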). The settings on record: recombinant KvBeta, 4-cyanobenzaldehyde reduction, at 10 µM, stronger effect = higher value.
The target is the same in experiment [6]. Nature of the experiment: enhancers of rat Kvbeta2 NADPH turnover – biochemical, NADPH fluorescence, primary screen (AID 623;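 active = NADPH fluorescence slope more negative than the mean of all samples by about 3 SD, 99.7% confidence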;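 also: fluorescence intensity change per second fitted from 20 to 320 s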). The settings on record: Recombinant KvBeta, NADPH fluorescence decrease slope, 10 min; at 10 µM; stronger effect = lower value.
For experiment [7], the target named is Muscarinic acetylcholine receptor M4 (Homo sapiens) (UniProt P08173). Description: M4-linked GIRK flux change, two-sided – cell-based, HEK293 M4/GIRK, thallium flux, BTC-AM, M4 allosteric agonist project, primary screen (AID 625;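 active = fluorescence slope after compound addition differing from the mean of all tested samples at 99.7% confidence, mostly higher but some lower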;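 also: thallium influx through GIRK channels coupled to M4 in HEK293 cells with BTC-AM dye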). The note with it: at 10 µM, actives lie on both sides. In short, it runs like this: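 Material – HEK293 cells with M4 receptor and GIRK channels · Buffer or medium – pH 7.3 thallium assay buffer · Doses – one dose, 10 µM final · Timing – cells overnight at 37 °C, BTC-AM loading 1 h, reads 2 min total · Measured by – kinetic fluorescence with BTC-AM dye · Controls – carbachol and DMSO controls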

Experiment [8] is described as follows: inhibitors of larval lipid processing in zebrafish, primary screen, whole organism, PED6 fluorescence, gall bladder and intestine (AID 686;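 active = a full or partial loss of lipid-probe fluorescence in the fish gall bladder, intestine or both, judged by eye; inactive = no fluorescence loss, or compound toxic to the fish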;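 also: larvae 5 to 7 days old with five fish per well; signal comes from phospholipase A2 cleavage of quenched PED6 carried via bile; overnight exposure to compound and PED6 before scoring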). The note with it: Zebrafish larvae PED6 lipid processing, fluorescence scoring; screened at 20 µM (by protocol). An outline of the steps:
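system = live zebrafish larvae aged 5-7 days, whole organism | probe or stimulus = ingested quenched lipid PED6 at 100 nM | doses = 20 µM single dose | timing = overnight exposure | detection = fluorescence microscopy with visual scoring of gall bladder and intestine | read-out = visual per-well fluorescence inhibition score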

Experiment [9] in a line: loss of swimming-algae plug formation – whole organism, Chlamydomonas reinhardtii, WT vs cilia-less mutant, absorbance, 96-well, primary screen (AID 463189).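 Also: 0% = wild type cc124 cells in DMSO and 100% = ciliumless bld1 mutant cells.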 The settings on record: Chlamydomonas reinhardtii gravitaxis, OD600 absorbance, 2 days; at 10 µM; stronger effect = higher value.
Setting [10] is: measured here: cell density z-score.
[11] abbreviates: measured here: nuclear c-Myc green intensity z-score.
The mark [12] stands for this setting: measured here: nuclear pErk red intensity z-score, stronger effect = higher value.

Calls of active or inactive are those of the source.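 The calls were made as follows, unless noted: active = inhibition at or above 50% relative to wild type and mutant plate controls; inactive = inhibition below 50%.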

Muscarinic acetylcholine receptor M4 (Homo sapiens), sequence (P08173 whole entry, looked up): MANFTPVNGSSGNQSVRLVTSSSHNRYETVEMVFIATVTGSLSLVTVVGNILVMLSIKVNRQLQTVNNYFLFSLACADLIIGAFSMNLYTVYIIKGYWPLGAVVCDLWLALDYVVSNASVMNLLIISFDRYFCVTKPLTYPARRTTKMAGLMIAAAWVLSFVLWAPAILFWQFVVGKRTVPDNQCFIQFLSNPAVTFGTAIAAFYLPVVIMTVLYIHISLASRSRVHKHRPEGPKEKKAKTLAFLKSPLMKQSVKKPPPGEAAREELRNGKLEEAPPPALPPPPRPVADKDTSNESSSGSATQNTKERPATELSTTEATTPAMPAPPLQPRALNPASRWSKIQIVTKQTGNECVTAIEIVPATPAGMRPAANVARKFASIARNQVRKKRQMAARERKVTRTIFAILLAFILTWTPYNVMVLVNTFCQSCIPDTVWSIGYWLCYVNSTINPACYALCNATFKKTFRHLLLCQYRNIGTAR
Voltage-gated potassium channel subunit beta-2 (Rattus norvegicus), sequence (P62483 whole entry, looked up): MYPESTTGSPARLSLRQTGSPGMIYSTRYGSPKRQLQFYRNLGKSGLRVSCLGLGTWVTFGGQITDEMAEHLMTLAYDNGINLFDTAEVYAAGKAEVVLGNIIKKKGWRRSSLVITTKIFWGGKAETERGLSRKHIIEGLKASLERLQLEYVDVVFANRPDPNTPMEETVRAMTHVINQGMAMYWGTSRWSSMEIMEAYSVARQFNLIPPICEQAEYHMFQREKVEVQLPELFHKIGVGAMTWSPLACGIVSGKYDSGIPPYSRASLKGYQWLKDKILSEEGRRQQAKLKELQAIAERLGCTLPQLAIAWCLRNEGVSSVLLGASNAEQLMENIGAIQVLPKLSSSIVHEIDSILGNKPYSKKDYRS
Dual specificity protein phosphatase 6 (Homo sapiens), sequence (Q16828 whole entry, looked up): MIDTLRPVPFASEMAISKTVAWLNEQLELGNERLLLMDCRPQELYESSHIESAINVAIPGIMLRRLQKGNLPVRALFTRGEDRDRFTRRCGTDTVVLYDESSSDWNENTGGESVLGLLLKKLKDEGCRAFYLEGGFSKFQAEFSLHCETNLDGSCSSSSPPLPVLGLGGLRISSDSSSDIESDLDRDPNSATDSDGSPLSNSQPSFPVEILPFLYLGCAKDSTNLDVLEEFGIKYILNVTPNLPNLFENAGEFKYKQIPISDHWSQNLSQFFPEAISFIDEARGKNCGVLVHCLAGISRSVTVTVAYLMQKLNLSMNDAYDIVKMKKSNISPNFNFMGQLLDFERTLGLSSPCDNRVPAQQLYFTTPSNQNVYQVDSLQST

Broadly, the inhibition is the drop in the measured response relative to a control, in per cent. `CC1(C)CC(=O)C2=C(C1)OC(N)=C(C#N)C21C(=O)N(CN2CCOCC2)c2ccccc21` (stereo unspecified): the cell count in experiment [1] amounted to 371. Further, the inhibition in [1] was -2.9% (inactive); in experiment [2], -122% (inactive); in experiment [4] it was 19.4% (inactive); in experiment [9], 36.4% (inactive). Besides, the nuclei count in [2] was found to be 138%. Further, the z-score in experiment [3] (setting [10]) was 0.502; in experiment [3] (setting [11]), -1.1; in experiment [3] (setting [12]), -1.15. Further, the fluorescence slope is -0.479 (inactive) in [5] and 0.00562 (inactive) in experiment [7]. Moreover, the NADPH fluorescence slope in experiment [6] is -3.3e-05 (inactive). In experiment [8], the result was inactive.

Regarding `CC(C)Sc1nnc2n(CCc3ccccc3)c(=O)c3c4c(sc3n12)COC(C)(C)C4`, in [1], the cell count worked out at 532. The inhibition in experiment [1] is -8% (inactive); in [2] it was -61.3% (inactive); in experiment [4] it was 7.93% (inactive); in [9], 19% (inactive). The compound further came in with a nuclei count in experiment [2] of 139%. The results for the z-score in [3] (setting [10]), in [3] (setting [11]) and in experiment [3] (setting [12]) were 0.633, -0.0361 and -0.58, respectively. Besides, the fluorescence slope is -0.435 (inactive) in experiment [5] and 0.00702 (inactive) in [7]. The NADPH fluorescence slope in experiment [6] was -2.4e-05 (inactive). Also, the compound was classed as inactive in experiment [8].

With `Cc1cccc(NC(=O)c2cc(N3CCOCC3)nc3ccccc23)c1`, the cell count in experiment [1] worked out at 620. Moreover, the inhibition in experiment [1] is -13.1% (inactive); in experiment [2] it was -446% (inactive); in [4] it was -11.5% (inactive); in experiment [9], -4.1% (inactive). The same compound displayed a nuclei count in experiment [2] of 148%. The z-score in experiment [3] (setting [10]) is -1.06; in experiment [3] (setting [11]), 1.5; in experiment [3] (setting [12]), 2.96. The fluorescence slope in experiment [5] is -0.438 (inactive); in experiment [7], 0.00519 (inactive). Further, the NADPH fluorescence slope in [6] was -7.5e-05 (inactive). Also, the result in experiment [8] was inactive.

As to `CC1(C)Cc2c(C#N)c(N3CCN(C(=O)c4ccccc4)CC3)nc(-c3ccco3)c2CS1`, the cell count in [1] turned out to be 640. Also, the inhibition was -9% (inactive) in experiment [1], -74.3% (inactive) in experiment [2], 19.1% (inactive) in experiment [4] and 7.79% (inactive) in [9]. The same compound registered a nuclei count in experiment [2] of 156%. In addition, the values for the z-score in [3] (setting [10]), in [3] (setting [11]) and in experiment [3] (setting [12]) were 0.833, 0.824 and -0.638, respectively. The fluorescence slope was -0.401 (inactive) in [5] and 0.0059 (inactive) in experiment [7]. The NADPH fluorescence slope in experiment [6] is -2.5e-05 (inactive). In addition, the compound was called inactive in experiment [8].

With `CCn1c(SCC(=O)Nc2ccccc2C(=O)OC)nnc1-c1ccc(N)cc1`, the cell count in experiment [1] was 653. The inhibition in experiment [1] is 2.4% (inactive); in [2], 7.2% (inactive); in experiment [4] it was 22.1% (inactive); in experiment [9], 19.8% (inactive). Also, the nuclei count in experiment [2] worked out at 176%. Also, the z-score in [3] (setting [10]) was 0.614; in experiment [3] (setting [11]), 0.0177; in experiment [3] (setting [12]), -0.913. Moreover, the fluorescence slope was -0.46 (inactive) in experiment [5] and 0.00557 (inactive) in [7]. In addition, the NADPH fluorescence slope in experiment [6] was -4.1e-05 (inactive). For the same compound, the compound was called inactive in experiment [8].

Turning to `c1ccc(-n2ncc3c(NCC4CCCO4)ncnc32)cc1` (stereo unspecified), in experiment [1], the cell count turned out to be 597. In addition, the inhibition in experiment [1] is -4% (inactive); in experiment [2], -84.5% (inactive); in experiment [4], 1.42% (inactive); in experiment [9] it was -15.2% (inactive). In addition, the nuclei count in experiment [2] amounted to 113%. The z-score was -2.6 in experiment [3] (setting [10]), -0.155 in experiment [3] (setting [11]) and 1.07 in experiment [3] (setting [12]). The fluorescence slope in experiment [5] is -0.389 (inactive); in experiment [7], 0.00807 (inactive). In addition, the NADPH fluorescence slope in experiment [6] was -9.3e-05 (inactive). Further, in experiment [8], the call was inactive.

With `CCCSc1nnc2n(Cc3ccccc3)c(=O)c3c4c(sc3n12)CCC4`, the cell count in [1] amounted to 405. The inhibition in experiment [1] is -0.7% (inactive); in [2] it was -31.5% (inactive); in experiment [4], -4.59% (inactive); in experiment [9], 9.79% (inactive). Moreover, the nuclei count in [2] is 170%. For the same compound, the results for the z-score in experiment [3] (setting [10]), in experiment [3] (setting [11]) and in experiment [3] (setting [12]) were 0.317, -0.563 and 1.11, respectively. For the same compound, the fluorescence slope in experiment [5] is -0.453 (inactive); in experiment [7] it was 0.00548 (inactive). For the same compound, in [6], the NADPH fluorescence slope was -0.000111 (inactive). In addition, in experiment [8], the outcome was inactive.

The values above are taken from PubChem BioAssay.
